The entries come from a sample that favours hits as a whole.
p-CIP stab down = lowers stability of the mouse p/CIP coactivator protein | Q05BA5 | F442A p/CIP-EGFP cells, EGFP fluorescence, 16 h | decrease of EGFP signal, % at 10 µM | actives 0.01% (n = 290,000) | AID 1984;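 active = EGFP signal decrease of at least 30% at 10 µM or well 3 SD below plate mean, unless failing retest; inactive = the rest, including hits failing retest or dose response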
Dynein cargo inh = dynein cargo transport inhibition; 3617.4 mouse cells, GR-EGFP nuclear translocation imaging; test concentration mostly 20 µM; stimulated with dexamethasone, 1 µM; hits give low values; z-score, hits read low; actives 0.47% (n = 220,000); AID 1381;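 active = plate z-score of nuclear minus cytoplasmic receptor signal below a set negative limit, without overly bright fluorescence or cell loss, cut at about -3.5 in these data, passing the limit was not always enough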;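 also: z-score of nuclear minus cytoplasmic ring GR-EGFP intensity difference per well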
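Also added – dexamethasone, 1.0 µM final · Buffer or medium – tet-free, stripped-serum medium · Schedule – induction 48 h, compound 1 h, agonist 30 min · Detection – formaldehyde fixation, Hoechst nuclear stain, 10x automated fluorescence imaging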
UPR CHOP act = apoptotic UPR (CHOP) activation; activation, % at 10 µM; actives 0.34% (n = 330,000); CHO-CHOP luciferase reporter, luminescence; percent of tunicamycin response over DMSO baseline;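 active = at 10 µM dose, activation of 40% or more, normalized to positive control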
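Assay system: CHO-CHOP cells, stable luciferase reporter of PERK-eIF2a-CHOP signalling / Buffer or medium: F12 plus 10% serum / Compound dosing: one dose, 10 µM in 0.5% DMSO / Times: 6 h compound treatment, 37 °C / Technique: luciferase luminescence / Read-out: % reporter activation, DMSO baseline versus tunicamycin full activation / Benchmarks: tunicamycin and DMSO controls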
CHOP inhibitor = inhibitors of CHOP induction in ER stress response | CHO-K1 CHOP-promoter luciferase, tunicamycin-induced, 15-18 h | inhibition, % at 10 µM | actives 3.8% (n = 220,000) | AID 2732;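 active = compounds that reduced the stress-induced luciferase reporter signal by more than about 70% of percent inhibition, limit read from the data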
B2AR ag = agonists of human beta-2 adrenergic receptor inducing internalization | P07550 | Am2.2-beta2AR cells, FAP receptor internalization, flow cytometry | response, % (test concentration not listed) | actives 0.43% (n = 340,000);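 active = response above a set limit, near 3 SD of response in nonfluorescent compounds, cut at about 42% in these data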
UPR XBP1 act = adaptive UPR (XBP1) activation. CHO-XBP1 luciferase reporter, IRE1-XBP1 UPR activation, luminescence; percent of tunicamycin response, DMSO as zero. AID 463104. actives 0.33% (n = 330,000). activation, % at 20 µM;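 active = versus positive control, 20 µM dose yields 30% or more activation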
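Signal: luciferase luminescence; Assay system: CHO-XBP1 luciferase reporter cells; Amount: one thousand reporter cells per well; Dosing: 20 µM single concentration, DMSO 1%; Benchmarks: high control tunicamycin 10 µg/mL final, low control DMSO vehicle only; Schedule: 6 h compound exposure at 37 °C, 5% CO2; Evaluation: percent activation relative to tunicamycin reference.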
XBP1 UPR conf = confirmation of adaptive unfolded protein response (XBP1) activators; CHO-XBP1 IRE1-XBP1 luciferase reporter, luminescence; shares compounds with UPR XBP1 act; actives 63% (n = 1,000); activation, % at 20 µM;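 active = reporter signal at least 30% of the positive control's activation in two or more of four replicate wells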
Each line names hits and unclear results; the compound was inactive in the other large screens (follow-up assays come after a bar, where shown).

CCCN1CCc2c(sc(NC(=O)c3ccc(S(=O)(=O)N(C)c4ccccc4)cc3)c2C(N)=O)C1	UPR XBP1 act 40 (no result: Dynein cargo inh, CHOP inhibitor) | XBP1 UPR conf inactive
N#Cc1cnn2c1nc(N1CCCCC1)c1ccccc12	UPR XBP1 act 47 | XBP1 UPR conf 41
COc1ccc(CN2CCN(CC(O)Cn3c4ccccc4c4ccccc43)CC2)cc1 (stereo unspecified)	none
COCCNC(=O)NC(=O)COC(=O)c1cccn1C	none
NS(=O)(=O)c1ccc(NC(=S)NC(=O)c2ccc(-c3ccccc3)cc2)cc1	UPR XBP1 act 50 | XBP1 UPR conf inactive
COc1ccc(C2CC(c3c(-c4ccccc4)c4cc(Cl)ccc4[nH]c3=O)=NN2S(C)(=O)=O)cc1 (stereo unspecified)	UPR XBP1 act 50 | XBP1 UPR conf 140
O=C(NCc1cccnc1)NC(=O)c1ccc(Cl)cc1	none (no result: Dynein cargo inh, CHOP inhibitor)
N#C/C(=C/c1ccc(N2CCCC2)c([N+](=O)[O-])c1)c1nc2ccccc2[nH]1	CHOP inhibitor 78, B2AR ag 82, UPR XBP1 act 131 | XBP1 UPR conf 87
Nc1nnc(SCC(=O)Nc2ccc(N3CCOCC3)cc2)s1	none (no result: p-CIP stab down, Dynein cargo inh, CHOP inhibitor)
Cc1ccc(C)c(N2CCN(C(=O)c3cc(S(=O)(=O)N4CCOCC4)ccc3F)CC2)c1	UPR XBP1 act 33 | XBP1 UPR conf inactive
COCCCNCC1C(Oc2ccc(Cl)cc2)C(=O)N1c1ccccc1C (stereo unspecified)	UPR XBP1 act 36 | XBP1 UPR conf inactive
N/C(=N\OC(=O)C(c1ccccc1)c1ccccc1)c1cccnc1	none
N#Cc1ccc(-c2ccc(Cl)cc2)nc1SCC(=O)c1cccc(Cl)c1	UPR XBP1 act 122 | XBP1 UPR conf 369
COc1ccc(CNc2nc(-c3ccccc3)nn2C(=O)c2ccc([N+](=O)[O-])cc2)cc1	UPR XBP1 act 33 | XBP1 UPR conf inactive
Cc1cc(N2CCN(C)CC2)nc2ccc(NC(=S)N3CCN(c4ccccn4)CC3)cc12	none
C=CCN1CCN(C(=O)c2cc3c(s2)CCC(CC)C3)CC1 (stereo unspecified)	none (no result: Dynein cargo inh, CHOP inhibitor)
Cc1cc(C)c(S(=O)(=O)Nc2ccc3c4c(cccc24)CC3)c(C)c1	UPR XBP1 act 30 | XBP1 UPR conf inactive
O=C(O)CNC(=O)CC1S/C(=N/N=C2\CSC(=O)N2)NC1=O (stereo unspecified)	none
COc1ccc(-c2cc(C(=O)Nc3c(C)nn(Cc4ccc(Cl)cc4)c3C)no2)cc1	CHOP inhibitor 81, UPR XBP1 act 49 | XBP1 UPR conf inactive
COc1ccc(C(=O)Nc2nc(-c3cccs3)c(NC(C)=O)s2)cc1	none
CC1CCCC(NC(=O)CCC(=O)N2CCOc3ccccc32)C1C (stereo unspecified)	none (no result: Dynein cargo inh, CHOP inhibitor)
O=S(=O)(/N=C(\Sc1ccccc1)c1ccccc1)c1ccc(Cl)cc1	none
COc1ccc(C=C2C(=O)c3ccccc3C2=O)cc1O	none
O=C(Nc1ccc([N+](=O)[O-])cc1)C(Cc1ccccc1)N1C(=O)c2cccc3cccc(c23)C1=O (stereo unspecified)	UPR XBP1 act 42 | XBP1 UPR conf 46
COc1ccc(-c2c/c(=N\c3nc(-c4ccccc4)c(C)s3)c3ccccc3o2)cc1O	UPR XBP1 act 34 (no result: CHOP inhibitor) | XBP1 UPR conf 39
CN(Cc1ccccc1)c1nc2nonc2nc1N1CCCC(CN2CCCC2=O)C1 (stereo unspecified)	none
O=C(CN1C(=O)/C(=C/c2ccc(Cl)cc2)SC1=S)NC1C=CS(=O)(=O)C1 (stereo unspecified)	UPR XBP1 act 44 (no result: Dynein cargo inh, CHOP inhibitor) | XBP1 UPR conf inactive
CCOC(=O)c1ccc(N2Cc3ccccc3C2=NC(=O)c2cccc([N+](=O)[O-])c2)cc1	UPR XBP1 act 56 (no result: p-CIP stab down, Dynein cargo inh, CHOP inhibitor) | XBP1 UPR conf inactive
COc1ccc(N2C(=O)[C@@H]3[C@H](C2=O)[C@H]2c4ccccc4C=CN2[C@@H]3C(C)=O)cc1	none (no result: UPR CHOP act, UPR XBP1 act)
CN(CC(=O)Nc1ccccc1C(F)(F)F)C(=O)CSc1nnc(-c2ccncc2)n1C	none (no result: p-CIP stab down, Dynein cargo inh, CHOP inhibitor)
C[C@@H]1Cc2c(O)c(O)cc(O)c2C(=O)O1	none
CCOC(=O)c1[nH]c(C)c(C(=O)OCC(=O)Nc2sc3c(c2C#N)CCCCC3)c1C	CHOP inhibitor 84, UPR XBP1 act 63 | XBP1 UPR conf inactive
Cc1ccc(NC2=C(Cl)C(=O)OC2OC(C)C)c(C)c1 (stereo unspecified)	UPR XBP1 act 36 | XBP1 UPR conf inactive
COc1cc2c(cc1NC(=S)NC(=O)/C=C/c1ccco1)oc1ccccc12	UPR XBP1 act 52 | XBP1 UPR conf 77
COc1ccc(OC)c(C2CC(c3c(-c4ccccc4)c4cc(Cl)ccc4[nH]c3=O)=NN2S(C)(=O)=O)c1 (stereo unspecified)	UPR XBP1 act 54 | XBP1 UPR conf inactive
C=CCOc1ccc(-c2nc3c(c(=O)[nH]c(=O)n3CCCC)n2C)cc1Br	UPR XBP1 act 39 (no result: Dynein cargo inh, CHOP inhibitor) | XBP1 UPR conf inactive
Cc1cc(C)c2c(n1)sc1c(-c3ccccc3)c(C#N)c(N)nc12	UPR XBP1 act 91 | XBP1 UPR conf 48
CCOC(=S)SCC(=O)Nc1nc(-c2ccc(Br)cc2)cs1	CHOP inhibitor 82, UPR XBP1 act 93 | XBP1 UPR conf 164
Cc1ccc(NC(=O)CN(C)C(=O)CCOc2cccc(C)c2)cc1	none
CCC(=O)Nc1ccc(-c2cc(-c3ccccc3)nc(-c3ccc(NC(=O)CC)cc3)n2)cc1	UPR XBP1 act 82 | XBP1 UPR conf 92
C[C@]12c3[nH]c4cc(-c5ccco5)ccc4c3CCN1C(=O)[C@@H](CC(=O)NCc1ccco1)C[C@@H]2C(=O)N1CCOCC1	none (no result: p-CIP stab down, Dynein cargo inh, CHOP inhibitor)
C=CCc1cccc(/C=N/NC(=O)CNc2cccc3ccccc23)c1O	none
Cn1c(N)c(C(=O)CSc2nnc(NC3CCCCC3)s2)c(=O)n(C)c1=O	none (no result: p-CIP stab down, Dynein cargo inh, CHOP inhibitor)
CCOc1ccc(OCC(=O)N(CCC2=CCCCC2)c2c(N)n(Cc3ccccc3)c(=O)[nH]c2=O)cc1	UPR XBP1 act 31 (no result: p-CIP stab down, Dynein cargo inh, CHOP inhibitor) | XBP1 UPR conf inactive
CC(=O)Nc1ccc(-c2cc(-c3ccc(NC(C)=O)cc3)nc(-c3ccccc3)n2)cc1	UPR XBP1 act 46 | XBP1 UPR conf inactive
Cc1cc(C(=O)N/N=C/c2ccc(-c3cccc(Br)c3)o2)n[nH]1	UPR XBP1 act 32 | XBP1 UPR conf inactive
COc1ccccc1CCNC(=O)Cc1cccs1	none

Screening results as filed in PubChem BioAssay.
